Data reported in ChEMBL document CHEMBL1154716, “Synthesis of some new S-triazine based chalcones and their derivatives as potent antimicrobial agents” (2010).
Activity calls are given as the source filed them.

What was measured:
[1] = tested on: Bacillus cereus; assay: Antimicrobial activity against Bacillus cereus at 10 ug/disk after 24 hrs by disk diffusion assay; assay type: functional
Summary of the method: (§1)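 Disc diffusion on 4 mm filter discs. Bacteria are grown overnight in LB at 28 C, then adjusted in saline to 1.0 × 10^5 cfu/ml. The suspension is mixed into top agar over peptone agar plates. Plates are incubated 24 h at 28 C, and growth-inhibition zone diameter is measured. Streptomycin and ampicillin controls are applied from a 1 mg/ml stock. Tests are done in duplicate.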

[2] = tested on: Micrococcus flavus; assay: Antimicrobial activity against Micrococcus flavus at 10 ug/disk after 24 hrs by disk diffusion assay; assay type: functional; conditions: for zone of inhibition at 10 µg/disc: read-out: IZ; summary of the method: as §1
[3] = tested on: Staphylococcus aureus; assay: Antimicrobial activity against Staphylococcus aureus at 10 ug/disk after 24 hrs by disk diffusion assay; assay type: functional; summary of the method: as §1
[4] = tested on: Escherichia coli; assay: Antimicrobial activity against Escherichia coli at 10 ug/disk after 24 hrs by disk diffusion assay; assay type: functional; conditions: for zone of inhibition at 10 µg/disc: read-out: IZ; summary of the method: as §1
[5] = tested on: Pseudomonas aeruginosa; assay: Antimicrobial activity against Pseudomonas aeruginosa at 10 ug/disk after 24 hrs by disk diffusion assay; assay type: functional; conditions: for zone of inhibition at 10 µg/disc: read-out: IZ; summary of the method: as §1
[6] = tested on: Enterobacter cloacae; assay: Antimicrobial activity against Enterobacter cloacae at 10 ug/disk after 24 hrs by disk diffusion assay; assay type: functional; summary of the method: as §1
[7] = tested on: Salmonella typhimurium; assay: Antimicrobial activity against Salmonella Typhimurium at 10 ug/disk after 24 hrs by disk diffusion assay; assay type: functional, organism-based; conditions: Salmonella enterica subsp. enterica serovar Typhimurium; summary of the method: as §1
[8] = tested on: Listeria monocytogenes; assay: Antimicrobial activity against Listeria monocytogenes at 10 ug/disk after 24 hrs by disk diffusion assay; assay type: functional; summary of the method: as §1
[9] = tested on: Bacillus cereus; assay: Antimicrobial activity against Bacillus cereus at 1 umol/disk after 24 hrs by disk diffusion assay; assay type: functional; summary of the method: as §1
[10] = tested on: Micrococcus flavus; assay: Antimicrobial activity against Micrococcus flavus at 1 umol/disk after 24 hrs by disk diffusion assay; assay type: functional; summary of the method: as §1
[11] = tested on: Staphylococcus aureus; assay: Antimicrobial activity against Staphylococcus aureus at 1 umol/disk after 24 hrs by disk diffusion assay; assay type: functional; summary of the method: as §1
[12] = tested on: Escherichia coli; assay: Antimicrobial activity against Escherichia coli at 1 umol/disk after 24 hrs by disk diffusion assay; assay type: functional; summary of the method: as §1
[13] = tested on: Pseudomonas aeruginosa; assay: Antimicrobial activity against Pseudomonas aeruginosa at 1 umol/disk after 24 hrs by disk diffusion assay; assay type: functional; summary of the method: as §1
[14] = tested on: Enterobacter cloacae; assay: Antimicrobial activity against Enterobacter cloacae at 1 umol/disk after 24 hrs by disk diffusion assay; assay type: functional; summary of the method: as §1
[15] = tested on: Salmonella typhimurium; assay: Antimicrobial activity against Salmonella Typhimurium at 1 umol/disk after 24 hrs by disk diffusion assay; assay type: functional, organism-based; conditions: Salmonella enterica subsp. enterica serovar Typhimurium; summary of the method: as §1
[16] = tested on: Listeria monocytogenes; assay: Antimicrobial activity against Listeria monocytogenes at 1 umol/disk after 24 hrs by disk diffusion assay; assay type: functional; summary of the method: as §1
[17] = tested on: Bacillus cereus; assay: Antimicrobial activity against Bacillus cereus at 1 umol/spot after 18 hrs by TLC-bioautographic method; assay type: functional
Summary of the method: (§2)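 TLC bioautography. Samples are spotted on silica gel TLC plates, then sprayed with bacteria (1.0 × 10^5 cfu/ml) in tryptic soy broth. Plates are incubated 18 h at 37 C and sprayed with 3% aqueous p-iodonitrotetrazolium violet. After a further 3 h, growth is stopped with 70% EtOH. White zones on a pink background are scored as inhibition-zone diameter with standard errors.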

[18] = tested on: Micrococcus flavus; assay: Antimicrobial activity against Micrococcus flavus at 1 umol/spot after 18 hrs by TLC-bioautographic method; assay type: functional; summary of the method: as §2
[19] = tested on: Staphylococcus aureus; assay: Antimicrobial activity against Staphylococcus aureus at 1 umol/spot after 18 hrs by TLC-bioautographic method; assay type: functional; summary of the method: as §2
[20] = tested on: Escherichia coli; assay: Antimicrobial activity against Escherichia coli at 1 umol/spot after 18 hrs by TLC-bioautographic method; assay type: functional; summary of the method: as §2
[21] = tested on: Pseudomonas aeruginosa; assay: Antimicrobial activity against Pseudomonas aeruginosa at 1 umol/spot after 18 hrs by TLC-bioautographic method; assay type: functional; summary of the method: as §2
[22] = tested on: Enterobacter cloacae; assay: Antimicrobial activity against Enterobacter cloacae at 1 umol/spot after 18 hrs by TLC-bioautographic method; assay type: functional; summary of the method: as §2
[23] = tested on: Salmonella typhimurium; assay: Antimicrobial activity against Salmonella Typhimurium at 1 umol/spot after 18 hrs by TLC-bioautographic method; assay type: functional; summary of the method: as §2
[24] = tested on: Listeria monocytogenes; assay: Antimicrobial activity against Listeria monocytogenes at 1 umol/spot after 18 hrs by TLC-bioautographic method; assay type: functional; summary of the method: as §2
[25] = tested on: Bacillus cereus; assay: Antimicrobial activity against Bacillus cereus after 24 hrs by microdilution technique; assay type: functional
Summary of the method: (§3)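 Broth microdilution in LB medium. Inoculum is 1.0 × 10^4 cfu per well, from a saline-adjusted suspension of 1.0 × 10^5 cfu/ml. Compounds are dissolved in DMSO. Incubated 24 h at 28 C. MIC is the lowest concentration with no visible growth under a binocular microscope. MBC is read by subculture into fresh broth for 72 h, with no growth taken as 99.5% kill. OD is read at 655 nm.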

[26] = tested on: Micrococcus flavus; assay: Antimicrobial activity against Micrococcus flavus after 24 hrs by microdilution technique; assay type: functional; summary of the method: as §3
[27] = tested on: Staphylococcus aureus; assay: Antimicrobial activity against Staphylococcus aureus after 24 hrs by microdilution technique; assay type: functional; summary of the method: as §3
[28] = tested on: Escherichia coli; assay: Antimicrobial activity against Escherichia coli after 24 hrs by microdilution technique; assay type: functional; summary of the method: as §3
[29] = tested on: Pseudomonas aeruginosa; assay: Antimicrobial activity against Pseudomonas aeruginosa after 24 hrs by microdilution technique; assay type: functional; summary of the method: as §3
[30] = tested on: Enterobacter cloacae; assay: Antimicrobial activity against Enterobacter cloacae after 24 hrs by microdilution technique; assay type: functional; summary of the method: as §3
[31] = tested on: Salmonella typhimurium; assay: Antimicrobial activity against Salmonella Typhimurium after 24 hrs by microdilution technique; assay type: functional, Salmonella enterica subsp. enterica serovar Typhimurium; conditions: Salmonella enterica; summary of the method: as §3
[32] = tested on: Listeria monocytogenes; assay: Antimicrobial activity against Listeria monocytogenes after 24 hrs by microdilution technique; assay type: functional; summary of the method: as §3
[33] = Salmonella enterica subsp. enterica serovar Typhimurium

O=C(/C=C/c1cccs1)c1ccc(Nc2nc(Nc3ccccc3)nc(Nc3ccccc3)n2)cc1
816 µM: MBC [27] | MBC [28] | MBC [29] | MBC [31] | MBC [32]
inactive: inhibition zone (IZ) [1] | inhibition zone (IZ) [2] | inhibition zone (IZ) [3] | inhibition zone (IZ) [4] | inhibition zone (IZ) [5] | inhibition zone (IZ) [6] | inhibition zone (IZ) [7] | inhibition zone (IZ) [8] | inhibition zone (IZ) [9] | inhibition zone (IZ) [10] | inhibition zone (IZ) [11] | inhibition zone (IZ) [12] | inhibition zone (IZ) [13] | inhibition zone (IZ) [14] | inhibition zone (IZ) [15] | inhibition zone (IZ) [16] | inhibition zone (IZ) [17] | inhibition zone (IZ) [18] | inhibition zone (IZ) [19] | inhibition zone (IZ) [20] | inhibition zone (IZ) [21] | inhibition zone (IZ) [23, 33]
408 µM: MBC [25] | MBC [26] | MIC [27] | MIC [28] | MIC [29] | MBC [30] | MIC [31] | MIC [32]
204 µM: MIC [25] | MIC [26] | MIC [30]
0.08 millimeter: inhibition zone (IZ) [22] | inhibition zone (IZ) [24]

COc1ccccc1/C=C/C(=O)c1ccc(Nc2nc(Nc3ccccc3)nc(Nc3ccccc3)n2)cc1
inactive: inhibition zone (IZ) [1] | inhibition zone (IZ) [2] | inhibition zone (IZ) [3] | inhibition zone (IZ) [4] | inhibition zone (IZ) [6] | inhibition zone (IZ) [7] | inhibition zone (IZ) [8] | inhibition zone (IZ) [9] | inhibition zone (IZ) [10] | inhibition zone (IZ) [11] | inhibition zone (IZ) [12] | inhibition zone (IZ) [14] | inhibition zone (IZ) [15] | inhibition zone (IZ) [16] | inhibition zone (IZ) [18] | inhibition zone (IZ) [20] | inhibition zone (IZ) [21] | inhibition zone (IZ) [23, 33]
134 µM: MIC [25] | MIC [27] | MIC [28]
0.07 millimeter: inhibition zone (IZ) [19]
536 µM: MBC [26] | MBC [29] | MBC [30] | MBC [31] | MBC [32]
268 µM: MBC [25] | MIC [26] | MBC [27] | MBC [28] | MIC [29] | MIC [30] | MIC [31] | MIC [32]
6 mm: zone of inhibition at 10 µg/disc [5]
0.08 millimeter: inhibition zone (IZ) [22] | inhibition zone (IZ) [24]
0.06 millimeter: inhibition zone (IZ) [17]

O=C(/C=C/c1ccco1)c1ccc(Nc2nc(Nc3ccccc3)nc(Nc3ccccc3)n2)cc1
0.04 millimeter: inhibition zone (IZ) [10] | inhibition zone (IZ) [12]
6 mm: zone of inhibition at 10 µg/disc [5]
0.07 millimeter: inhibition zone (IZ) [17] | inhibition zone (IZ) [18]
8 mm: zone of inhibition at 10 µg/disc [2] | zone of inhibition at 10 µg/disc [4]
inactive: inhibition zone (IZ) [1] | inhibition zone (IZ) [3] | inhibition zone (IZ) [6] | inhibition zone (IZ) [7] | inhibition zone (IZ) [8] | inhibition zone (IZ) [9] | inhibition zone (IZ) [11] | inhibition zone (IZ) [14] | inhibition zone (IZ) [15] | inhibition zone (IZ) [16] | inhibition zone (IZ) [21] | inhibition zone (IZ) [23, 33]
844 µM: MBC [26] | MBC [27] | MBC [32]
0.08 millimeter: inhibition zone (IZ) [19] | inhibition zone (IZ) [20] | inhibition zone (IZ) [22] | inhibition zone (IZ) [24]
422 µM: MBC [25] | MIC [26] | MIC [27] | MBC [28] | MBC [29] | MBC [30] | MBC [31] | MIC [32]
211 µM: MIC [25] | MIC [28] | MIC [29] | MIC [30] | MIC [31]

COc1ccccc1-c1cc(-c2ccc(Nc3nc(Nc4ccccc4)nc(Nc4ccccc4)n3)cc2)nc(N)c1C#N
86.5 µM: MIC [25] | MIC [26]
inactive: inhibition zone (IZ) [1] | inhibition zone (IZ) [3] | inhibition zone (IZ) [5] | inhibition zone (IZ) [6] | inhibition zone (IZ) [7] | inhibition zone (IZ) [9] | inhibition zone (IZ) [11] | inhibition zone (IZ) [13] | inhibition zone (IZ) [14] | inhibition zone (IZ) [15] | inhibition zone (IZ) [17] | inhibition zone (IZ) [19] | inhibition zone (IZ) [20] | inhibition zone (IZ) [21]
6 mm: zone of inhibition at 10 µg/disc ([8]; read-out: IZ)
0.08 millimeter: inhibition zone (IZ) [22]
0.07 millimeter: inhibition zone (IZ) [23]
173 µM: MBC [25] | MBC [26] | MIC [27] | MIC [28] | MIC [30] | MIC [31]
0.04 millimeter: inhibition zone (IZ) [12]
692 µM: MBC [29] | MBC [32]
0.06 millimeter: inhibition zone (IZ) [10] | inhibition zone (IZ) [18]
7 mm: zone of inhibition at 10 µg/disc [4]
10 mm: zone of inhibition at 10 µg/disc [2]
0.09 millimeter: inhibition zone (IZ) [24]
346 µM: MBC [27] | MBC [28] | MIC [29] | MBC [30] | MBC [31] | MIC [32]
